Publication PMC5034155 (Journal of medicinal chemistry, 2016)

What was measured:
PB1(5) bromodomain = PB1(5) bromodomain (Homo sapiens, UniProt Q86U86); experiment: DSF thermal shift, PB1; type: binding; details: fragment screen against PB1(5); confirmed by ITC
[1] = system: clear cell renal cell carcinoma cell lines (786-O and Rcc4); experiment: ccRCC cell line proliferation; type: cell-based; details: 786-O (wild type PB1) and Rcc4 (PB1 downregulation)
[2] = system: C2C12 and C3H10T1/2 cells; experiment: MTT cell viability assay; type: cell-based; details: up to 50 μM dose, 72 hours
[3] = Chemical stability in cell media; type: physicochemical; details: after one week in cell media at 37°C
SMARCA4 = SMARCA4 (Homo sapiens, UniProt P51532); experiment: SMARCA4 FRAP assay; type: cell-based
Sequence of SMARCA4 (P51532 whole entry): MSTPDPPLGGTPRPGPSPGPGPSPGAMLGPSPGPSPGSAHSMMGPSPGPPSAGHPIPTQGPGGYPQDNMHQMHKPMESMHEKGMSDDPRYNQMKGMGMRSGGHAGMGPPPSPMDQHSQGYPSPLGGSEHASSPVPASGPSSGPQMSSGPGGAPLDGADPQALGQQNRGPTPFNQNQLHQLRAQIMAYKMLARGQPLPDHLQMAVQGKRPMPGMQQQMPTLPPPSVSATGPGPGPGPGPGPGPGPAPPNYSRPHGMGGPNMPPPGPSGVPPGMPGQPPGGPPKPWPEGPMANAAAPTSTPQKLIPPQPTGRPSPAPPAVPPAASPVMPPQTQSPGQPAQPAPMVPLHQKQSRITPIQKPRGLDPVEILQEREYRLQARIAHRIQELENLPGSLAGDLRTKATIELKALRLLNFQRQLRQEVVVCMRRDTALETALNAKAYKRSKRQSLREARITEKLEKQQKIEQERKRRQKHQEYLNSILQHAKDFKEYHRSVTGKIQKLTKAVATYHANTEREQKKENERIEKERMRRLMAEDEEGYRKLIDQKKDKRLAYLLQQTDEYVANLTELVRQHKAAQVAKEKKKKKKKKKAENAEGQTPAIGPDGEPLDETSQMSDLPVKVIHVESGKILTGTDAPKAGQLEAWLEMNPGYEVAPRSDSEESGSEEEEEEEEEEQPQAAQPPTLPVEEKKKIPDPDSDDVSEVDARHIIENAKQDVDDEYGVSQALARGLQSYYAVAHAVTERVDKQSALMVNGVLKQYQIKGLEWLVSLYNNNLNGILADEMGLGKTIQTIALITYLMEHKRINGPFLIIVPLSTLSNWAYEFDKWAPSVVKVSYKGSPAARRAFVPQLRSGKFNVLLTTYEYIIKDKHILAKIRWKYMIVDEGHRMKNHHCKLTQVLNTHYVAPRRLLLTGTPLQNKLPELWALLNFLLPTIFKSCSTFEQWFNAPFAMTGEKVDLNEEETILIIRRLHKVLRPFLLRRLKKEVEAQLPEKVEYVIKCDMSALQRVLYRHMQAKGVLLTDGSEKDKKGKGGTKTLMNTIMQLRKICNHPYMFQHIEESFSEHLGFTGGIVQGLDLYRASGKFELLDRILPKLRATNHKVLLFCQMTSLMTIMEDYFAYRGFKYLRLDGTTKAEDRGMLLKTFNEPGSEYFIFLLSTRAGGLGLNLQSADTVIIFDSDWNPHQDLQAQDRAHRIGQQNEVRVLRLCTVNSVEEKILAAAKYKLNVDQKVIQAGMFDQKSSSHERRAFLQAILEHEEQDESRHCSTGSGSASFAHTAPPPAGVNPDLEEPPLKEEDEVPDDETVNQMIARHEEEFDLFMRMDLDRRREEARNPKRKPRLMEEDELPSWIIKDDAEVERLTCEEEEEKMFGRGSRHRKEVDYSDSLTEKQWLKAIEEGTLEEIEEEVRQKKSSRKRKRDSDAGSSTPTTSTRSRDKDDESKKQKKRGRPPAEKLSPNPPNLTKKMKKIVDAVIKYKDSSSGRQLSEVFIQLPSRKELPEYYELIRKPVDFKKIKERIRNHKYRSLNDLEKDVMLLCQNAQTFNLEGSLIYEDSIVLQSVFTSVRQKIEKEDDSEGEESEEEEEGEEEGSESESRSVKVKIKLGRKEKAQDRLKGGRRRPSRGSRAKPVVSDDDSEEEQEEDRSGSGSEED
How it was run: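 Run like the SMARCA2 FRAP: U2OS cells treated with the HDAC inhibitor SAHA to induce hyperacetylation, transfected with a GFP-tagged bromodomain construct, and exposed to test compound. Chromatin displacement is read as the fluorescence recovery half-time after photobleaching.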

[4] = system: C3H10T1/2 mesenchymal cells; experiment: Adipocyte differentiation; type: cell-based; details: 20 μM
GFP-PB1 = GFP-PB1 (Homo sapiens, UniProt Q86U86); experiment: PB1 FRAP assay; type: cell-based; details: SAHA treated
Sequence of GFP-PB1 (Q86U86 whole entry): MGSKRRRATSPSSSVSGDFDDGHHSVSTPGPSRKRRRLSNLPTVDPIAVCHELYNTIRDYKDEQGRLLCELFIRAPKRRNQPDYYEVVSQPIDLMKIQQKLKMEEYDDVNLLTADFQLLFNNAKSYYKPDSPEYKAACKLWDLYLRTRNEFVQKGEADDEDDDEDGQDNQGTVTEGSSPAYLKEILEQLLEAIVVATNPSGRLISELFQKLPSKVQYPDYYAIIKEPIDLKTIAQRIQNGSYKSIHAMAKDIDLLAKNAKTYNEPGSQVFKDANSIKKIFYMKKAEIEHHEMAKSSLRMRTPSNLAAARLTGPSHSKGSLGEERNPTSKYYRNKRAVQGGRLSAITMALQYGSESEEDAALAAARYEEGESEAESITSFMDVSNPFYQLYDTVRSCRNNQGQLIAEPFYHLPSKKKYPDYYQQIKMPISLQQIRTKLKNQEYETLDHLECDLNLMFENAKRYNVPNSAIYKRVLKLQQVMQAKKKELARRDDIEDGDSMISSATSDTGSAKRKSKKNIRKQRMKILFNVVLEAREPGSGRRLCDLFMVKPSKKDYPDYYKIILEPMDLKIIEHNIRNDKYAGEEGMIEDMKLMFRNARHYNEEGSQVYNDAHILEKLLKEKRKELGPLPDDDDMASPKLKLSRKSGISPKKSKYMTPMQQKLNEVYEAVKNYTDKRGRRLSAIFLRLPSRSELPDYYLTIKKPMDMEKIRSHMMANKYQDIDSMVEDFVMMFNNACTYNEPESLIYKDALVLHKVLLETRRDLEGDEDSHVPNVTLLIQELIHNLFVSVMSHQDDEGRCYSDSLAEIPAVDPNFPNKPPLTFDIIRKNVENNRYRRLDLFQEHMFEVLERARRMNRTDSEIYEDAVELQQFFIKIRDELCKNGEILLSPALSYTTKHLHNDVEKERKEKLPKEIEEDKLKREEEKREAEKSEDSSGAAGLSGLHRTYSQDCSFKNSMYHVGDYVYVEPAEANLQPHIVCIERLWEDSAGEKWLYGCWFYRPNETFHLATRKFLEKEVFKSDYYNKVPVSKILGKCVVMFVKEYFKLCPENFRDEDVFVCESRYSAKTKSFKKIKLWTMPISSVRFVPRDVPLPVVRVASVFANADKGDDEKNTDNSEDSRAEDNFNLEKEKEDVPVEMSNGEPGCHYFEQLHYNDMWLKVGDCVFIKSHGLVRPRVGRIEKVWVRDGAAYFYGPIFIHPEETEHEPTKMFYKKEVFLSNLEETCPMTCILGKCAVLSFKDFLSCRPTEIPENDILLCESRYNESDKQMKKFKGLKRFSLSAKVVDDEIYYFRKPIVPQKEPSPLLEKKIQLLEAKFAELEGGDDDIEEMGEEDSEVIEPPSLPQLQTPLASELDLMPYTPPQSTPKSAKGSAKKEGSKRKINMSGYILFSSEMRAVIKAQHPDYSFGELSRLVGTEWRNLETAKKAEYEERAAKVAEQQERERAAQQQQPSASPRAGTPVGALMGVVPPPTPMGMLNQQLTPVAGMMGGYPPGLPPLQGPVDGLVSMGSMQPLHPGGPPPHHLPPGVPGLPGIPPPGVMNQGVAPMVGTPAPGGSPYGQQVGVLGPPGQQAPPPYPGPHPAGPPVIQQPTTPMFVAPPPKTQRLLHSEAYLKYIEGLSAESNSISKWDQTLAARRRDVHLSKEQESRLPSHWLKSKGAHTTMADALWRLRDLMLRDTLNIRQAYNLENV
How it was run: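 GFP-tagged PB1 (wild type or N263A / N707F acetyl-lysine-site mutants) expressed by transfection in cells pretreated with SAHA (2.5 μM) to hyperacetylate chromatin. Test compound given at several doses. Read-out is the half-time (t½) of fluorescence recovery after photobleaching, averaged from individual recovery curves of at least 20 cells per group with SEM. p-values are relative to wild type with SAHA.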

GFP-SMARCA2 in U2OS = GFP-SMARCA2 in U2OS (Homo sapiens, UniProt P51531); experiment: SMARCA2 FRAP assay; type: cell-based; details: U2OS treated with SAHA
Sequence of GFP-SMARCA2 in U2OS (P51531 1-1572 isoform P51531-2): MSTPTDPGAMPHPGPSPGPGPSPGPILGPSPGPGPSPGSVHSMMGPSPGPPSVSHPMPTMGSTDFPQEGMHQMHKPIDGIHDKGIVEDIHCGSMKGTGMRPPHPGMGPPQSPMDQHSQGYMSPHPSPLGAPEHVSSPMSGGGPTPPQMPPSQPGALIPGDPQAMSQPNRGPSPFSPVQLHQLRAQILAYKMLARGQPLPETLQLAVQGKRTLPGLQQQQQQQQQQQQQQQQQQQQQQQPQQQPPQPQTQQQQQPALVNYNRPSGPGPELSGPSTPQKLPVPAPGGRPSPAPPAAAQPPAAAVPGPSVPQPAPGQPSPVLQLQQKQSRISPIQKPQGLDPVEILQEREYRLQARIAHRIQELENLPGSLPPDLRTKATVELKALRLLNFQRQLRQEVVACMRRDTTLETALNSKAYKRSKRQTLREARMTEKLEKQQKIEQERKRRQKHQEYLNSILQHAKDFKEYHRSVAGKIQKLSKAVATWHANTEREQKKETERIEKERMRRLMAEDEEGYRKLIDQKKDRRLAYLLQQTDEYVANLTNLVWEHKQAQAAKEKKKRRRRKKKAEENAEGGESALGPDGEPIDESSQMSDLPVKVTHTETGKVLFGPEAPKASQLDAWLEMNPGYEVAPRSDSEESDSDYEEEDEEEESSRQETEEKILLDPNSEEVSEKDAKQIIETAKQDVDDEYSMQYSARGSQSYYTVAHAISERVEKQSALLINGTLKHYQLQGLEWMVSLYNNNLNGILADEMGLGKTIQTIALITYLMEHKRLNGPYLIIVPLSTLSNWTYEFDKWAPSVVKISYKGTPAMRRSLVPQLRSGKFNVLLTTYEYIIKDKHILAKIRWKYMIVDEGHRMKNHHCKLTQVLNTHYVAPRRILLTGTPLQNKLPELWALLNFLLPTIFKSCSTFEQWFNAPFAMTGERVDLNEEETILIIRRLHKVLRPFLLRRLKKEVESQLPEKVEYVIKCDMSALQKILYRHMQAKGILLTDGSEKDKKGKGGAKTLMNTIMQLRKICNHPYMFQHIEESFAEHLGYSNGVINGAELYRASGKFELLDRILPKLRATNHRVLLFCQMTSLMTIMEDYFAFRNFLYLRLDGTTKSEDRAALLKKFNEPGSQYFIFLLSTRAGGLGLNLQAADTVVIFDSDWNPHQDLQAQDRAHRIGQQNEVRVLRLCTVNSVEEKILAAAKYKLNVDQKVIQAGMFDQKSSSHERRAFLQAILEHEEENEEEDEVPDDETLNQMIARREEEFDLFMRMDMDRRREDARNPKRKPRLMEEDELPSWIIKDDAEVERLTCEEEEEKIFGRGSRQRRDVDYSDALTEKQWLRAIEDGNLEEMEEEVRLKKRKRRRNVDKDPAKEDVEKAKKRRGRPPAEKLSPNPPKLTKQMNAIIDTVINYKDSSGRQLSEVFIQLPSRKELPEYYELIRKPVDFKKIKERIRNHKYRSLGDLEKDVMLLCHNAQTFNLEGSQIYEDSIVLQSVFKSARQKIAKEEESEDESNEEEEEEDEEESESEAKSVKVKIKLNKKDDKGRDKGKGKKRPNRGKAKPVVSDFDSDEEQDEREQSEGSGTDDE

[5] = system: non-family VIII bromodomains; experiment: BROMOscan profiling from DiscoveRx; type: binding
Family VIII bromodomains = experiment: Isothermal Titration Calorimetry, Family VIII bromodomains; type: binding
[6] = system: non-family VIII bromodomains; experiment: Tm shift panel of 40 bromodomain proteins; type: binding

Sequence of PB1(5) bromodomain (Q86U86 653-763 limits assumed): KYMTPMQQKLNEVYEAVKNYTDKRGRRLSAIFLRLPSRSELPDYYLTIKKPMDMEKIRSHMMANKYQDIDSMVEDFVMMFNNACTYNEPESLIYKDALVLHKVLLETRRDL

O=C(O)c1ccccc1O [Compound 1, salicylic acid]
fragment screen hit quality (DSF) (PB1(5) bromodomain): weak, but highly ligand efficient hit

O=C(/C=C/N1C[C@H]2C[C@@H]1CN2c1ccccn1)c1ccccc1O [Compound 16, (E)-1-(2-hydroxyphenyl)-3-((1R,4R)-5-(pyridin-2-yl)-2,5-diazabicyclo[2.2.1]heptan-2-yl)prop-2-en-1-one]
effect on cell line proliferation [1]: did not show any effect
cytotoxic effect (MTT cell viability) [2]: did not have significant cytotoxic effect
compound recovered [3]: Greater than 90%
SMARCA4 in cell target engagement (FRAP) (SMARCA4): confirmed
inhibition of adipogenesis [4]: Near complete inhibition

C#CCNc1ccnc(N2C[C@H]3C[C@@H]2CN3/C=C/C(=O)c2cccc(OC)c2O)n1 [Compound 18]
half-recovery time of GFP-PB1 (FRAP) (GFP-PB1): no effect

O=C(/C=C/N1[C@H]2CC[C@@H]1c1ncnc(NC3CC3)c1C2)c1ccccc1O [Compound 17]
effect on cell line proliferation [1]: did not show any effect
displacement of GFP-PB1 from chromatin (FRAP) (GFP-PB1; 1 μM): able to displace PB1 from chromatin
FRAP half-recovery time (t1/2) of GFP-SMARCA2 (GFP-SMARCA2 in U2OS): accelerated FRAP half-recovery time (t1/2) significantly in a dose dependent manner
selectivity over non-family VIII bromodomains, BROMOscan [5]: not active
SMARCA4 in cell target engagement (FRAP) (SMARCA4): confirmed
binding to Family VIII bromodomains by ITC (Family VIII bromodomains): potent binder to most of the Family VIII bromodomains
selectivity over non-family VIII bromodomains, Tm shift panel [6]: not active
